The results in this text go back to ChEMBL document CHEMBL4715833, “Design, synthesis, in-vitro, in-vivo and in-silico studies of pyrrolidine-2,5-dione derivatives as multitarget anti-inflammatory agents” (Eur J Med Chem, 2020).

Data set [1] has as its target T1, Prostaglandin G/H synthase 1 (Ovis aries, UniProt P05979).
T1 sequence (P05979 whole entry): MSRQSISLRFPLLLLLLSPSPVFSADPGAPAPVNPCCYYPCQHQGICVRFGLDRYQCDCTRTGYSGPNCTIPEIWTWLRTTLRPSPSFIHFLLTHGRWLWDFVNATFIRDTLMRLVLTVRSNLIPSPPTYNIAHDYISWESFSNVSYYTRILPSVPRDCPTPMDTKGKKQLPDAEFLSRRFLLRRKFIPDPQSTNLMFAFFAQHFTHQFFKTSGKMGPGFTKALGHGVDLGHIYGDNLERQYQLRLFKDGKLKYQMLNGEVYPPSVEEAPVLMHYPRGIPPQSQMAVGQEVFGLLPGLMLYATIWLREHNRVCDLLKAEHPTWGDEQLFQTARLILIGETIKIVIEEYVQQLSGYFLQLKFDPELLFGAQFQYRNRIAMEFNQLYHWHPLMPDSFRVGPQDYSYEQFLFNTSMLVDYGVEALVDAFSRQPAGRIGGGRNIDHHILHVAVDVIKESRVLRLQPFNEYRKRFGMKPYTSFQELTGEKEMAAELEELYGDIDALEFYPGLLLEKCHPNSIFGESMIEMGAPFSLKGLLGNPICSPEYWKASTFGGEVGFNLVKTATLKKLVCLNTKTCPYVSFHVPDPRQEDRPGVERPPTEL
Briefly: Inhibition of sheep COX1 using arachidonic acid as substrate preincubated for 5 mins followed by substrate addition and measured after 5 mins by UV-visible spectrophotometric method. Put shortly: (§1)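 Enzymes activated for 5 min on ice with cofactor solution of 0.9 mM glutathione, hematin and 0.24 mM TMPD in 0.1 M Tris-HCl pH 8.0; COX-2 at 300 units/ml. Reaction started with 30 mM arachidonic acid stock, run 5 min, absorbance read at 570 nm. IC50 taken from inhibition-vs-concentration plots as means of three determinations. SI = IC50(COX-1)/IC50(COX-2).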

For data set [2], the species on record is Homo sapiens. Briefly: Selectivity index, ratio of IC50 for sheep COX1 to IC50 for recombinant human COX2 expressed in baculovirus infected Sf21 cells. In outline:
as §1

The nature of data set [3]: Inhibition of trypsin (unknown origin) using casein as substrate preincubated for 5 mins followed by substrate addition and measured after 20 mins. Details: species or system Homo sapiens. Put shortly:
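Trypsin 0.06 mg/ml in 20 mM Tris-HCl pH 7.4 with compound at 31.25–1000 µg/ml, 5 min at 37 °C. 0.8% (w/v) casein added, 20 min further, stopped with 70% perchloric acid. After centrifugation, supernatant absorbance read at 217 nm against buffer blank. % inhibition against control; IC50 from plot; three runs.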

A short description of data set [4]: Acute toxicity in Swiss albino mouse assessed as change in clinical sign of eyes at 1000 mg/kg, ip administered as single dose measured after 4 hrs. Format: organism-based. Particulars: in vivo. In outline: (§2)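 Swiss albino mice of either sex (30-35 g), kept at 22-25 °C on a 12 h light/dark cycle with free food and water. Single i.p. dose; controls received normal saline 10 mL/kg. Animals were watched at random for allergic or abnormal behavioural signs during the first 4 h.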

Data set [5] in a line: Acute toxicity in Swiss albino mouse assessed as clinical changes in salivation at 1000 mg/kg, ip administered as single dose measured after 4 hrs. Format: organism-based. Particulars: in vivo. In outline:
as §2

A short description of data set [6]: Acute toxicity in Swiss albino mouse assessed as clinical changes in defecation at 1000 mg/kg, ip administered as single dose measured after 4 hrs. Format: organism-based. Particulars: in vivo. Put shortly:
as §2

Data set [7] can be described thus: Acute toxicity in Swiss albino mouse assessed as ptosis at 1000 mg/kg, ip administered as single dose measured after 4 hrs. It counts as organism-based. The note with it: in vivo. In outline: as §2
Data set [8] in a line: Acute toxicity in Swiss albino mouse assessed as change in gait at 1000 mg/kg, ip administered as single dose measured after 4 hrs. It counts as organism-based. Particulars: in vivo. In outline: as §2
Data set [9] in a line: Acute toxicity in Swiss albino mouse assessed as drowsiness at 1000 mg/kg, ip administered as single dose measured after 4 hrs. It counts as organism-based. The note with it: in vivo. Put shortly:
as §2

Data set [10] in a line: Acute toxicity in Swiss albino mouse assessed as tremor at 1000 mg/kg, ip administered as single dose measured after 4 hrs. Format: organism-based. The note with it: in vivo. Put shortly:
as §2

The test system of data set [11] is Mus musculus. Kind of data set: Antiinflammatory activity against carrageenan-induced paw edema in Swiss mouse assessed as inhibition of paw edema at 25 mg/kg administered 30 mins prior to carrageenan challenge and measured after 1 hr by […]-method (reference value: 7.66 +/- 3.753%). Format: functional. Particulars: 1.5 h, time 90 min.
Data set [12] relates to Mus musculus. Kind of data set: Antiinflammatory activity against carrageenan-induced paw edema in Swiss mouse assessed as inhibition of paw edema at 25 mg/kg administered 30 mins prior to carrageenan challenge and measured after 2 hrs by […]-method (reference value: 7.39 +/- 2.475%). It counts as functional. The note with it: time 2.5 hrs.
Data set [13] has as its system Mus musculus. Kind of data set: Antiinflammatory activity against carrageenan-induced paw edema in Swiss mouse assessed as inhibition of paw edema at 25 mg/kg administered 30 mins prior to carrageenan challenge and measured after 3 hrs by […]-method (reference value: 11.41 +/- 3.069%). Format: functional. Particulars: time 3.5 hrs.
Data set [14] relates to Mus musculus. Briefly: Antiinflammatory activity against carrageenan-induced paw edema in Swiss mouse assessed as inhibition of paw edema at 50 mg/kg administered 30 mins prior to carrageenan challenge and measured after 3 hrs by […]-method (reference value: 11.41 +/- 3.069%). It counts as functional. Particulars: time 3.5 hrs.
The subject of data set [15] is Mus musculus. Kind of data set: Antiinflammatory activity against carrageenan-induced paw edema in Swiss mouse assessed as inhibition of paw edema at 100 mg/kg administered 30 mins prior to carrageenan challenge and measured after 3 hrs by […]-method (reference value: 11.41 +/- 3.069%). It counts as functional. The note with it: time 3.5 hrs.
Data set [16] concerns Mus musculus. Kind of data set: Antiinflammatory activity against carrageenan-induced paw edema in Swiss mouse assessed as inhibition of paw edema at 50 mg/kg administered 30 mins prior to carrageenan challenge and measured after 5 hrs by […]-method (reference value: 7.31 +/- 3.204%). Particulars: time 5.5 hrs. It counts as functional.
Data set [17] concerns Mus musculus. Kind of data set: Antiinflammatory activity against carrageenan-induced paw edema in Swiss mouse assessed as inhibition of paw edema at 100 mg/kg administered 30 mins prior to carrageenan challenge and measured after 5 hrs by […]-method (reference value: 7.31 +/- 3.204%). Format: functional. Particulars: time 5.5 hrs.
Data set [18] deals with Mus musculus. Kind of data set: Antiinflammatory activity in histamine-induced paw edema in Balb/c mouse assessed as inhibition of paw edema at 100 mg/kg, ip administered 1 hr prior to histamine challenge and measured after 4 hrs relative to control. Particulars: time 5 hrs. Format: functional. Put shortly: (§3)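 BALB/c mice of either sex (30–35 g), 8 per group, dosed i.p. with 10% DMSO, reference drug or compound (100 mg/kg). After 1 h, subplantar irritant: PGE2 0.01 µg/ml, bradykinin 20 µg/ml, histamine 0.1 ml of 1 mg/ml, or leukotriene 10 µg/ml.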

For data set [19], the system named is Mus musculus. Briefly: Antiinflammatory activity in PGE2-induced paw edema in Balb/c mouse assessed as inhibition of paw edema at 100 mg/kg, ip administered 1 hr prior to PGE2 challenge and measured after 5 hrs. It counts as functional, organism-based. Particulars: time 6.0 hrs. Put shortly:
as §3

In data set [20] the test system is Mus musculus. Briefly: Antiinflammatory activity in leukotriene-induced paw edema in Balb/c mouse assessed as inhibition of paw edema at 100 mg/kg, ip administered 1 hr prior to leukotriene challenge and measured after 2 hrs relative to control. Particulars: time 3 hrs. It counts as functional. In outline:
as §3

The test system of data set [21] is Mus musculus. Briefly: Antiinflammatory activity in PGE2-induced paw edema in Balb/c mouse assessed as inhibition of paw edema at 100 mg/kg, ip administered 1 hr prior to PGE2 challenge and measured up to 5 hrs relative to control. The note with it: time 2-6 hrs. Format: functional. In outline: as §3

The source made the active and inactive calls. The rule behind the calls is not given here.

As for `O=C1CCCCC1C1CC(=O)N(Cc2ccccc2)C1=O` (stereo not drawn), the IC50 in [1] is 62.6 µM; in [3] it was 17.5 µM. Also, the Ratio IC50 in [2] came to 3.13. In addition, the Activity entry in data set [4], in data set [5], in data set [6], in [7], in [8] and in [9] was “Non-Toxic” throughout. Moreover, the Activity entry in [10] was “Non-Toxic”. Moreover, the inhibition in vivo at 25 mg/kg in data set [11] came to 24.3%; in data set [12] it was 28.3%; in [13], 23.3%. In addition, the inhibition in vivo at 50 mg/kg in data set [14] was determined as 41.1%; in data set [16], 47.8%. For the same compound, the inhibition in vivo at 100 mg/kg in data set [15] stood at 51.6%; in [17] it was 55.1%; in data set [18], 17.1%; in data set [20], 60.1%. In addition, the inhibition result in [19] is “Active”.

Turning to `Cc1ccc(C(=O)CC2CC(=O)N(c3ccc(S(N)(=O)=O)cc3)C2=O)cc1` (stereo not drawn), the IC50 came out at 30.9 µM in data set [1] and 15.3 µM in [3]. Besides, the Ratio IC50 in data set [2] came out at 31.5. Moreover, the Activity result in data set [4], in [5], in data set [6], in data set [7], in [8] and in data set [9] was “Non-Toxic” throughout. For the same compound, the Activity entry in data set [10] is “Non-Toxic”. For the same compound, the inhibition in vivo at 25 mg/kg in [11] worked out at 45.6%; in [12], 53%; in [13], 51.5%. Also, the inhibition in vivo at 50 mg/kg in data set [14] is 54.2%; in data set [16] it was 59.3%. The inhibition in vivo at 100 mg/kg in data set [15] came to 61.6%; in [17], 68.2%; in data set [21], 61.6%.
